From ChEMBL document CHEMBL4017524, “A Novel Arylurea Fatty Acid That Targets the Mitochondrion and Depletes Cardiolipin To Promote Killing of Breast Cancer Cells” (J Med Chem, 2017)
Active and inactive are the calls of the source. The rule behind the calls is not given here.

Assays:
[1] = system: MDA-MB-231; assay: Induction of apoptosis in human MDA-MB-231 cells assessed as mitochondrial membrane disruption by measuring red to green fluorescence ratio at 10 uM after 24 hrs by JC-1 staining based microscopic method relative to control; assay type: functional
In short: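 Cells exposed for 24 h at 10 µM, then stained with the cationic dye JC-1. Red (aggregate, intact inner membrane) to green (monomer) fluorescence ratio expressed relative to DMSO control. Mean±SEM of three experiments.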

[2] = system: MDA-MB-231; assay: Cytotoxicity against human MDA-MB-231 cells assessed as decrease in cell adherence at 40 uM after 48 hrs by crystal violet staining based assay; assay type: functional
[3] = system: MDA-MB-231; assay: Cell cycle arrest in human MDA-MB-231 cells at 10 uM after 24 hrs by propidium iodide staining based flow cytometric analysis
[4] = system: MDA-MB-231; assay: Cytotoxicity against human MDA-MB-231 cells assessed as decrease in cell viability at 40 uM after 48 hrs by crystal violet staining based assay; assay type: functional
[5] = system: MDA-MB-231; assay: Cytotoxicity against human MDA-MB-231 cells assessed as decrease in ATP production at 10 uM after 24 to 48 hrs by CellTiter-Glo luminescent assay; assay type: functional, cell-based
[6] = system: MDA-MB-231; assay: Induction of apoptosis in human MDA-MB-231 cells at 10 uM after 48 hrs by annexin VFITC/7AAD staining based flow cytometry; assay type: functional, cell-based
In short: (§1)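 Annexin V-FITC/7AAD flow cytometry of cells after 48 h at 10 µM. Quadrants: E4 annexin V only (early apoptotic), E2 dual-stained (late apoptotic), E1 7AAD only, E3 unstained (viable). Compared with DMSO control. Mean±SEM from three experiments.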

[7] = system: MDA-MB-231; assay: Induction of apoptosis in human MDA-MB-231 cells assessed as increase in caspases 3/7 activity at 10 uM after 48 hrs by Caspase-Glo assay; assay type: functional, cell-based
[8] = system: MDA-MB-468; assay: Cytotoxicity against human MDA-MB-468 cells assessed as decrease in ATP production at 10 uM up to 72 hrs by CellTiter-Glo luminescent assay; assay type: functional, cell-based
[9] = system: MDA-MB-231; assay: Induction of apoptosis in human MDA-MB-231 cells assessed as plasma membrane phospholipid phosphatidylcholine level per 1.05 X 10^7 cells at 14 uM after 24 hrs (reference value: 91 +/- 9 ug); assay type: functional
[10] = system: MDA-MB-231; assay: Induction of mitochondrial membrane disruption in human MDA-MB-231 cells assessed as mitochondrial phosphatidylglycerol level at 14 uM after 24 hrs relative to control; assay type: functional
[11] = system: MDA-MB-231; assay: Induction of apoptosis in human MDA-MB-231 cells assessed as necrotic cells at 10 uM after 48 hrs by annexin VFITC/7AAD staining based flow cytometry (reference value: 1.5 +/- 0.2%); assay type: functional; in short: as §1
[12] = system: MDA-MB-231; assay: Induction of reactive oxygen species in human MDA-MB-231 cells after 2 to 6 hrs by 2',7'-dichlorofluorescin dye based flow cytometric analysis; assay type: functional, cell-based
In short: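 Pro-oxidant stress followed by flow cytometry using 2',7'-dichlorofluorescin diacetate after 2-6 h of treatment in MDA-MB-231 cells.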

[13] = system: MDA-MB-231; assay: Induction of mitochondrial membrane disruption in human MDA-MB-231 cells assessed as mitochondrial phosphatidylglycerol level at 14 uM after 24 hrs in presence of oleic acid; assay type: functional, cell-based
[14] = system: MDA-MB-231; assay: Cytotoxicity against human MDA-MB-231 cells assessed as decrease in ATP production at 10 uM after 24 hrs in presence of mitochondrial permeability transition pore inhibitor cyclosporin A by CellTiter-Glo luminescent assay; assay type: functional, cell-based
In short: (§2)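 ATP formation read in MDA-MB-231 cells co-treated with BAPTA-AM (5 or 25 µM) or with cyclosporin A (10 or 20 µM).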

[15] = system: MDA-MB-231; assay: Induction of apoptosis in human MDA-MB-231 cells assessed as viable cells at 10 uM after 48 hrs by annexin VFITC/7AAD staining based flow cytometry (reference value: 86.2 +/- 2.3%); assay type: functional; conditions: MDA-MB-231, 48 h, read-out: Activity; in short: as §1
[16] = system: MDA-MB-231; assay: Cytotoxicity against human MDA-MB-231 cells assessed as ATP production at 10 uM after 48 hrs by CellTiter-Glo luminescent assay relative to control; assay type: functional
[17] = system: MDA-MB-231; assay: Cytotoxicity against human MDA-MB-231 cells assessed as decrease in cell viability at 40 uM after 48 hrs in presence of alpha-tocopherol by crystal violet staining based assay; assay type: functional
[18] = system: MDA-MB-231; assay: Cell cycle arrest in human MDA-MB-231 cells assessed as accumulation at sub-G1 phase at 10 uM after 24 hrs by propidium iodide staining based flow cytometric analysis (reference value: 1.4 +/- 0.03%); assay type: functional
[19] = system: T47D; assay: Induction of apoptosis in human T47D cells assessed as increase in caspases 3/7 activity at 10 uM after 48 hrs by Caspase-Glo assay; assay type: functional, cell-based
[20] = system: MDA-MB-231; assay: Cell cycle arrest in human MDA-MB-231 cells assessed as decrease in accumulation of S phase at 10 uM after 24 hrs by propidium iodide staining based flow cytometric analysis; assay type: functional
[21] = system: MDA-MB-231; assay: Antitumor activity against human MDA-MB-231 cells xenografted in ip dosed Balb/c nu/nu mouse assessed as decrease in tumor volume administered once daily 6 days per week for 32 to 38 days; assay type: functional, organism-based
In short: (§3)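 Female nu/nu mice, 7 weeks old, n=5-8 per group. Each received 4x10⁵ cells in 100 µl by subcutaneous injection into the 4th mammary fat pad. Intraperitoneal dosing at graded doses. Body weights and tumour sizes were measured. Isolated tumour sections were stained for TUNEL (apoptosis) and Ki67 (proliferation), with DAPI nuclear stain.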

[22] = system: MDA-MB-231; assay: Induction of apoptosis in human MDA-MB-231 cells assessed as increase in caspases 3/7 activity at 10 uM after 24 hrs by Caspase-Glo assay relative to control; assay type: functional
In short: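 Executioner caspase-3/7 activity read after 24 h exposure at 10 µM and expressed relative to DMSO-treated control. Basal activity per 7.5 x 10⁴ cells was recorded. Mean±SEM of three separate experiments.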

[23] = system: MDA-MB-231; assay: Cell cycle arrest in human MDA-MB-231 cells assessed as decrease in accumulation of G0G1 phase at 10 uM after 24 hrs by propidium iodide staining based flow cytometric analysis; assay type: functional
[24] = system: MDA-MB-231; assay: Cytotoxicity against human MDA-MB-231 cells assessed as ATP production at 10 uM after 24 hrs by CellTiter-Glo luminescent assay relative to control; assay type: functional
In short: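 MDA-MB-231 cells exposed to 10 µM for 24 h, then ATP formation measured and expressed relative to DMSO-treated control. Basal ATP per 7.5 x 10⁴ cells was recorded at 24 h. Mean±SEM from three separate experiments.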

[25] = system: T47D; assay: Cytotoxicity against human T47D cells assessed as decrease in ATP production at 10 uM up to 72 hrs by CellTiter-Glo luminescent assay; assay type: functional, cell-based
[26] = system: MDA-MB-231; assay: Induction of mitochondrial membrane disruption in human MDA-MB-231 cells assessed as mitochondrial cardiolipin level at 14 uM after 24 hrs relative to control; assay type: functional
[27] = system: MDA-MB-231; assay: Induction of apoptosis in human MDA-MB-231 cells assessed as mitochondrial membrane disruption at 10 uM after 6 hrs by JC-1/Hoechst 33342 staining based fluorescence microscopic assay; assay type: functional, cell-based
In short: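 Treatment with 10 µM or DMSO for 6 h. Cells were washed twice with serum-free medium, then incubated with JC-1 in serum-free medium at 37°C for 20 min. Hoechst 33342 nuclear counterstain, then fluorescence microscopy of green monomers versus red aggregates.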

[28] = system: MDA-MB-231; assay: Antitumor activity against human MDA-MB-231 cells xenografted in Balb/c nu/nu mouse assessed as decrease in Ki67 biomarkers at 2.5 to 40 mg/kg, ip qd administered 6 days per week for 32 to 38 days by […] immunohistochemical analysis; assay type: functional, organism-based; in short: as §3
[29] = system: MDA-MB-231; assay: Antitumor activity against human MDA-MB-231 cells xenografted in Balb/c nu/nu mouse assessed as TUNEL positive cells at 2.5 to 40 mg/kg, ip qd administered 6 days per week for 32 to 38 days; assay type: functional, organism-based; in short: as §3
[30] = system: MDA-MB-231; assay: Induction of apoptosis in human MDA-MB-231 cells assessed as early apoptotic cells at 10 uM after 48 hrs by annexin VFITC/7AAD staining based flow cytometry (reference value: 6.6 +/- 1.4%); assay type: functional; in short: as §1
[31] = system: MDA-MB-231; assay: Induction of apoptosis in human MDA-MB-231 cells assessed as late apoptotic cells at 10 uM after 48 hrs by annexin VFITC/7AAD staining based flow cytometry (reference value: 5.9 +/- 0.9%); assay type: functional; in short: as §1
[32] = system: MCF7; assay: Induction of apoptosis in human MCF7 cells assessed as increase in caspases 3/7 activity at 10 uM after 48 hrs by Caspase-Glo assay; assay type: functional, cell-based
[33] = system: MDA-MB-231; assay: Cytotoxicity against human MDA-MB-231 cells assessed as decrease in ATP production at 10 uM after 24 hrs in presence of Ca2+ chelator BAPTA-AM by CellTiter-Glo luminescent assay; assay type: functional, cell-based; in short: as §2
[34] = system: MDA-MB-231; assay: Induction of mitochondrial membrane disruption in human MDA-MB-231 cells assessed as mitochondrial cardiolipin level at 14 uM after 24 hrs in presence of oleic acid; assay type: functional, cell-based
[35] = system: MCF-10A; assay: Cytotoxicity against human MCF10A cells assessed as decrease in ATP production at 10 to 20 uM after 48 hrs by CellTiter-Glo luminescent assay; assay type: cell-based
[36] = system: MDA-MB-231; assay: Cell cycle arrest in human MDA-MB-231 cells assessed as decrease in accumulation of G2M phase at 10 uM after 24 hrs by propidium iodide staining based flow cytometric analysis; assay type: functional
[37] = system: MDA-MB-468; assay: Induction of apoptosis in human MDA-MB-468 cells assessed as increase in caspases 3/7 activity at 10 uM after 48 hrs by Caspase-Glo assay; assay type: functional, cell-based
[38] = system: Mus musculus; assay: Toxicity in Balb/c nude mouse assessed as change in body weight at 2.5 to 40 mg/kg, ip qd for 5 days; assay type: organism-based; conditions: in vivo, 120 h
In short: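 Balb/c mice given 2.5-40 mg/kg intraperitoneally for 5 days. Weight gain and other signs of toxicity were monitored.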

[39] = system: MCF7; assay: Cytotoxicity against human MCF7 cells assessed as decrease in ATP production at 10 uM up to 72 hrs by CellTiter-Glo luminescent assay; assay type: functional, cell-based

`O=C(O)CCCCCCCCCCCCCCCNC(=O)Nc1ccc(Cl)c(Cl)c1` was tested, and the Activity [1] was “inactive”, the Activity [2] was “inactive” and the Activity [3] was “inactive”. For the same compound, the Activity [4] was “inactive”, the Activity [5] was “inactive” and the Activity [6] was “inactive”. For the same compound, the Activity [7] was “inactive”.

`CC(C)(C)c1ccc(NC(=O)NCCCCCCCCCCCCCCCC(=O)O)cc1` was tested, and the Activity [1] was “inactive” and the Activity [5] was “inactive”.

In the case of `O=C(O)CCCCCCCCCCCCCCCNC(=O)Nc1ccc(Cl)c(C(F)(F)F)c1`, the Activity [8] is reported as “Active”, the Activity [9] is reported as 88 µg and the Activity [10] is reported as 61%. For the same compound, the Activity [11] was 5.9%, the Activity [12] was “inactive” and the Activity [13] was “inactive”. The Activity [14] was “Active”, the viability at 10 µM [15] was 62.4% and the Activity [16] was 30%. For the same compound, the Activity [17] was “Active”, the Activity [18] was 20% and the Activity [19] was “Active”. The Activity [20] was “Active”, the Activity [21] was “Dose-dependent effect” and the Activity [22] was 203%. For the same compound, the Activity [1] was 32%, the Activity [23] was “Active” and the Activity [24] was 72%. For the same compound, the Activity [25] was “Active”, the Activity [26] was 61% and the Activity [2] was “Active”. For the same compound, the Activity [27] was “Active”, the Activity [28] was “Active” and the Activity [29] was “Active”. The Activity [30] was 11%, the Activity [31] was 20% and the Activity [32] was “inactive”. The Activity [4] was “Active”, the Activity [33] was “Active” and the Activity [34] was “inactive”. The Activity [35] was “Non-Toxic”, the Activity [36] was “Active” and the Activity [37] was “inactive”. For the same compound, the Activity [38] was “Non-Toxic” and the Activity [39] was “Active”.

For `CCNC(=O)NCCCCCCCCCCCCCCCC(=O)O`, the Activity [1] was “inactive”, the Activity [26] was “inactive” and the Activity [3] was “inactive”. For the same compound, the Activity [5] was “inactive” and the Activity [6] was “inactive”.

For `O=C(O)CCCCCCCCCCCCCCCNC(=O)Nc1ccc(F)cc1`, the Activity [1] was “inactive” and the Activity [5] was “inactive”.

With `Cc1cc(NC(=O)NCCCCCCCCCCCCCCCC(=O)O)ccc1Cl` the Activity [1] was “inactive”, the Activity [2] was “inactive” and the Activity [4] was “inactive”. For the same compound, the Activity [5] was “inactive” and the Activity [7] was “inactive”.
